Measurements taken from ChEMBL document CHEMBL1147901, “Anticancer, neuroprotective activities and computational studies of 2-amino-1,3,4-thiadiazole based compound” (Bioorg Med Chem, 2007).
Activity calls are given as the source filed them.

Experiments:
Rattus norvegicus [1] = species on record: Rattus norvegicus; experiment: Neuroprotective activity against serum deprivation induced neurotoxicity in rat cortical neurons; type: functional
Summary of the method: (§1)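 Cortical neurons from E18 Wistar rat fetuses, plated at 5 × 10^5 cells/mL on poly-L-lysine in B-27/Neurobasal medium and grown to 14 days. Insult was glutamate (500 µM) or serum deprivation (Neurobasal without B-27), alone or with 10 or 25 µM compound, for 48 h. MTT read-out as mean normalized OD ±SEM of 4–8 trials.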

C6 [2] = experiment: Antiproliferative activity against rat glioma C6 cells at 25 uM after 96 hrs by MTT assay; type: functional, cell-based; settings: C6, 96 h
Summary of the method: (§2)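 MTT viability. Seeded per well at 0.5 × 10^4 (C6), 1 × 10^4 (TE671, A549) or 3 × 10^4 (HT-29, SK-N-AS). Next day exposed to serial dilutions (5–100 µM) in fresh medium with 10% FBS at 37 °C, 5% CO2 for 96 h. MTT (5 mg/mL) for 4 h, formazan dissolved overnight in 10% SDS/0.01 N HCl, A570. Threshold concentration giving antiproliferative effect recorded.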

A549 [3] = experiment: Antiproliferative activity against human A549 cells assessed as decreased cell division after 48 hrs; type: functional, cell-based; settings: A549, 48 h
Summary of the method: (§3)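 BrdU ELISA. Cells seeded at 2 × 10^4 (A549) or 1 × 10^4 (C6) per well. Next day, fresh medium containing serial dilutions (5–50 µM) was added for 48 h. Cells were then labelled with 10 µM BrdU for 2 h, fixed/denatured 30 min, probed with peroxidase anti-BrdU and developed with TMB. Stopped with 1 M H2SO4, A450. Mean normalized OD ±SEM of 5–8 trials, linear regression.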

C6 [4] = experiment: Inhibition of rat glioma C6 cell migration at 5 uM after 24 hrs; type: functional, cell-based
Summary of the method: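 Scratch-wound assay. 1 × 10^6 C6 cells were plated per 4-cm dish. Next day the monolayer was scratched with a pipette tip and rinsed twice with PBS. Fresh medium alone or with 5 µM compound for 24 h, then May-Grünwald–Giemsa staining. Cells migrated into the wound were counted on micrographs as mean per field ±SEM over 50 wound areas from four micrographs; Student's t test.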

SK-N-AS = experiment: Antiproliferative activity against human SK-N-AS cells at 25 uM after 96 hrs by MTT assay; type: functional, cell-based; summary of the method: as §2
Rattus norvegicus [5] = species on record: Rattus norvegicus; experiment: Neuroprotective activity against glutamate-induced neurotoxicity in rat cortical neurons; type: functional; summary of the method: as §1
TE-671 = experiment: Antiproliferative activity against human TE671 cells at 10 uM after 96 hrs by MTT assay; type: functional, cell-based; settings: TE-671, 96 h; summary of the method: as §2
C6 [6] = experiment: Antiproliferative activity against rat glioma C6 cells assessed as decreased cell division after 48 hrs; type: functional, cell-based; settings: C6, 48 h; summary of the method: as §3
HT-29 = experiment: Antiproliferative activity against human HT29 cells at 5 uM after 96 hrs by MTT assay; type: functional, cell-based; settings: HT-29, 96 h; summary of the method: as §2
A549 [7] = experiment: Antiproliferative activity against human A549 cells at 10 uM after 96 hrs by MTT assay; type: functional, cell-based; settings: A549, 96 h; summary of the method: as §2

Compound: Oc1ccc(-c2nnc(Nc3ccc(F)cc3)s2)c(O)c1
- Activity (Rattus norvegicus [1]): Dose-dependent effect
- IC50 (C6 [2]): 27.3 µM
- IC50 (A549 [3]): 13.7 µM
- Activity (C6 [4]): Active
- IC50 (SK-N-AS): 54.7 µM
- Activity (Rattus norvegicus [5]): Dose-dependent effect
- IC50 (TE-671): 26 µM
- IC50 (C6 [6]): 23.5 µM
- IC50 (HT-29): 33.1 µM
- IC50 (A549 [7]): 22.8 µM
